The list is not random: actives were taken first. Their share in the collection is about 12%.
WT yeast gro inh – growth inhibition of WT yeast, mitochondrial fusion screen; mitochondrial fusion phenotypic screen, WT strain; inhibition, % at 10 µM; 190,000 compounds, 2.1% hits; AID 1362; in the data active = inhibition above about 58%; tested in S. cerevisiae
ABCB1 block – inhibitors of human ABCB1 transporter, ABCG2 counter-screen; AID 1326; CCRF-Adr cells, JC-1 efflux, flow cytometry; 190,000 compounds, 0.067% hits; P08183; inhibition, % at 6.6 µM; in the data active = inhibition above about 40%;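 note: 0% = vehicle and 100% = reference inhibitor; higher value means more JC-1 retained so stronger ABCB1 efflux block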
RAM inhibit – inhibitors of the yeast RAM network; S. cerevisiae dse1pr::URA3 reporter, 5-FOA growth OD615, 2 d; analog-sensitive cbk1-as2 kinase mutant strain; inhibition, % at 50 µM; 190,000 compounds, 1.8% hits; AID 868;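 active = inhibition above a set limit, 3 SD over mean compound inhibition, cut at about 8.4% in these data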;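 note: 0% = DMSO-only wells with no growth and 100% = 10 µM 1-NA-PP1 full growth; inhibition rescues growth on 5-FOA so higher OD means more RAM inhibition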
L major viab – inhibitors of Leishmania major promastigote growth | AID 1063 | 200,000 compounds, 9% hits | inhibition, % at 10 µM | Leishmania major promastigotes, resazurin fluorescence viability; in the data active = inhibition above about 50%;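 note: promastigotes grown with compound for 44 hours at 28 °C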
ABCG2 block – blocks JC-1 efflux by human ABCG2 transporter; 190,000 compounds, 0.1% hits; inhibition, % at 6.6 µM; IgMXP3 cells, flow cytometry; Q9UNQ0;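 active = inhibition above 80%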;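 note: 0% = DMSO and 100% = nicardipine control wells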
Target sequence (Q9UNQ0 whole entry, looked up): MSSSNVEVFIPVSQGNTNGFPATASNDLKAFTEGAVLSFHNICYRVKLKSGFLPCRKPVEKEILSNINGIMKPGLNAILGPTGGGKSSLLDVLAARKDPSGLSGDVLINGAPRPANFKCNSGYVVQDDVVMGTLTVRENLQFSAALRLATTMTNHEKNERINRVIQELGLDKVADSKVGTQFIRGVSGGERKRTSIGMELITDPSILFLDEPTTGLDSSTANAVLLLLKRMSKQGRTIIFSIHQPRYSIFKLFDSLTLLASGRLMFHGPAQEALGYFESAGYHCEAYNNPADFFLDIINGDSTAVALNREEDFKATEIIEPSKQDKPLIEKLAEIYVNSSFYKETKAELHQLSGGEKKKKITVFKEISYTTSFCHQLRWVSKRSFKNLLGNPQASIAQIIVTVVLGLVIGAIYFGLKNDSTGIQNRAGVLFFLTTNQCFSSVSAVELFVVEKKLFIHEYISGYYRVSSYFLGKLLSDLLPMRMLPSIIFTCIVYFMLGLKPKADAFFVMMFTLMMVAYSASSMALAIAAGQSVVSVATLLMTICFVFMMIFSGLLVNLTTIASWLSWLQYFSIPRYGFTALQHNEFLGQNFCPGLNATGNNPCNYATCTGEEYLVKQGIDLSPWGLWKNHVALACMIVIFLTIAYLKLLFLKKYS
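Test system: IgMXP3 (ABCG2) plus far-red-tagged CCRF-Adr (ABCB1) cells. Reagent: JC-1 dye as substrate. Timing: 10 min exposure at 25 °C with rotation, no wash. Measured by: flow cytometric JC-1 green MFI at 530 nm. Read-out: percent efflux inhibition, scaled nicardipine 100% to DMSO 0%. Control set: nicardipine and DMSO wells.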
The depositor's hits bear a star; x = not tested or not shown.

SMILES	WT yeast gro inh	ABCB1 block	RAM inhibit	L major viab	ABCG2 block
CCOc1ccc(CCNC(=O)COC(=O)/C=C/c2ccc(OCC#N)c(OC)c2)cc1OCC	-10.3	1.4	2.1	20.4	14.2
CCOC(=O)COc1c(Br)cc(/C=C2\SC(=O)N(CC(=O)N3CCCC3)C2=O)cc1OC	-7.1	1.5	10.7*	2.1	15.5
CC(=O)c1ccc(N2CCN(C(=O)c3ccco3)C(C)C2)c(F)c1 (stereo not given)	6.3	1.0	1.4	63.8*	6.1
CC(C)N(Cc1cc2ccccc2[nH]c1=O)C(=O)c1ccco1	-15.2	-0.1	-1.0	-4.2	-0.4
Cc1cccc(CSCCNC(=S)Nc2ccccc2)c1	71.2*	0.5	0.8	7.7	5.6
COc1ccc(-c2cc(-c3ccc(O)cc3)nc(N)c2C#N)cc1OC	3.8	0.7	1.8	65.0*	3.9
CCOC(=O)c1c(NC(=O)CCN2C(=O)c3cccc([N+](=O)[O-])c3C2=O)sc(C(=O)OC(C)C)c1C	8.2	-0.3	-0.5	-6.2	1.9
O=C(Nc1ccc(C(=O)NC2CCCCC2)cc1)c1cccnc1	0.2	1.6	0.3	-2.1	21.6
O=C(c1cnn2c(C(F)(F)F)cc(-c3ccccc3)nc12)N1CCCCC1c1cccnc1 (stereo not given)	-6.0	10.6	0.1	52.0*	17.8
CC(C)C(=O)Nc1ccc(C(=O)c2ccccc2)cc1	11.9	0.9	0.6	99.0*	21.8
Cc1ccc(C(=O)Nc2nc(-c3cccnc3)cs2)o1	-13.1	0.6	0.3	-1.5	4.0
CCOc1nc(-c2ccccc2O)nc2ccccc12	0.1	0.1	0.7	-6.1	1.6
O=C(O)CSc1nnc(CSc2nc3ccccc3s2)n1-c1ccccc1	-7.6	0.1	0.1	-7.0	0.1
CC(C)=C(NC(=O)c1ccccc1)C(=O)Nc1cccc(C(=O)O)c1	-13.1	0.2	2.0	-8.8	0.2
CC(O)C(NS(=O)(=O)c1ccc(Cl)cc1)C(=O)OCC(=O)N1CCN(c2ccccc2)CC1 (stereo not given)	-2.3	2.0	6.7	0.9	10.0
Cc1ccc2nc(N/N=C/c3ccccc3F)nc(-c3ccccc3)c2c1	64.1*	0.0	-0.9	-6.1	0.0
CC(NS(=O)(=O)c1ccc(Br)cc1)C(N)=O (stereo not given)	65.8*	0.1	0.7	-2.5	7.2
O=C(Oc1ccc2ccc(=O)oc2c1)N1CCOCC1	7.8	-1.9	-0.1	-1.5	-0.9
CCOC(=O)c1cnc2ccc(C(=O)OC)cc2c1NCCc1ccc(OC)c(OC)c1	-4.3	5.7	0.9	4.9	5.4
Cc1cc(Cl)ccc1NC(=S)NCCCO	6.1	0.4	-1.1	-1.1	2.4
COc1cc(CC(=O)OCC(=O)NCC(C)C)cc(OC)c1OC	-30.1	0.8	-0.1	-8.8	6.0
Cn1cc(CNC(=O)c2cc(-c3ccc(Br)cc3)nc3ccccc23)cn1	-4.9	1.9	8.8*	11.3	4.3
COc1ccc(C(c2nnnn2CC2CCCO2)N2CCN(c3ccccc3)CC2)cc1 (stereo not given)	11.2	0.1	-0.1	-1.8	3.1
O=C(CCC1CCCCC1)N1CCN(Cc2ccc3c(c2)OCO3)CC1	5.8	0.6	1.0	96.0*	1.1
CCN(C(=O)COC(=O)CNC(=O)c1ccc2ccccc2c1)C1CCS(=O)(=O)C1 (stereo not given)	1.5	-0.4	1.8	9.0	0.1
SMILES	WT yeast gro inh	ABCB1 block	RAM inhibit	L major viab	ABCG2 block
O=S(=O)(c1ccc(Cl)cc1)n1c(Cc2ccccc2)nc2ccccc21	-13.0	0.7	1.5	41.9	5.5
O=C1CC(c2cccc(Cl)c2)CC(O)=C1C=Nc1cccc(Cl)c1 (stereo not given)	80.8*	2.1	5.8	-6.3	4.8
Cc1ccc(/C=N/n2c(C)nc3ccccc3c2=O)o1	-11.1	0.1	0.4	-10.3	2.1
CCc1cccc(OCCCCN(CC)CC)c1	x	0.5	2.3	98.4*	1.4
Cn1c(=O)c2c(nc(N/N=C/c3ccc(OC(=O)c4ccco4)cc3)n2Cc2ccccc2Cl)n(C)c1=O	20.7	1.0	8.0	55.1*	2.9
COC(=O)c1ccc(CN2CCC(CO)(Cc3ccccc3Cl)CC2)cc1	0.8	1.0	-0.6	97.5*	1.6
O=C(Nc1ccc2snnc2c1)Nc1cccc2ccccc12	89.3*	0.2	3.0	100.3*	0.9
CC(C)(C)c1ccc(C(=O)CC(Sc2ccc(Cl)cc2)C(=O)O)cc1 (stereo not given)	-9.1	-0.1	-0.6	77.9*	-2.4
CC(CCc1ccccc1)NC(=O)N1CCOCC1 (stereo not given)	-18.3	x	-0.4	43.6	4.5
CCOC(=O)N1CCN(S(=O)(=O)c2ccc(C(=O)NNc3nc4c(C)cc(C)cc4s3)cc2)CC1	-11.1	-0.8	3.0	88.1*	-2.3
Cc1cc(C)c2oc(-c3ccc(C)c(NC(=S)NC(=O)/C=C/c4ccco4)c3)nc2c1	5.4	0.1	5.3	71.3*	-0.9
CN1CCN(Cc2cccc(Oc3ccc(Cl)cc3)c2)CC1	10.3	0.3	-1.1	100.3*	1.4
Cc1scc(C(=O)N/N=C/c2ccc(OCC(C)C)cc2)c1C	39.0	0.3	2.1	87.7*	6.7
CC(Nc1nc(N2CCCCC2)nc2ccccc12)c1ccccc1 (stereo not given)	17.1	0.1	-0.1	100.4*	-0.1
O=C(CSc1nc(C2CC2)nc2ccccc12)N1c2ccccc2Sc2ccccc21	-2.0	-3.8	0.8	50.4*	-4.1
CCN1C(=O)/C(=C\N(C)C)c2ccccc21	-12.7	-0.3	-0.6	-3.2	0.0
CCOC(=O)C1CCCN(C(=O)c2sc3nc(-c4ccc(OC)cc4)cn3c2C)C1 (stereo not given)	18.2	2.9	4.5	99.8*	6.5
CC1CCCCN1C(=O)CSc1nc2cc3c(cc2c(=O)n1Cc1ccc2c(c1)OCO2)OCO3 (stereo not given)	3.3	6.7	3.4	54.1*	14.7
Cc1cccc(OCCCCCn2ccnc2)c1	11.8	0.7	1.1	99.7*	2.1
CCN1CCN(CC(=O)Nc2ccc(Cl)c(S(=O)(=O)N(C)C)c2)CC1	-40.1	-0.1	1.3	-2.5	-0.6
COc1ccc(C(=O)NC(=S)N(Cc2ccccc2)Cc2ccccc2)cc1	70.8	-0.3	5.2	89.8*	-1.0
Cc1cc([N+](=O)[O-])c(NCCCCCCO)c([N+](=O)[O-])c1	x	x	x	6.4	x
CN1CCN(CCCN(Cc2cccs2)C(=S)Nc2ccc(Cl)cc2)CC1	13.4	1.1	-0.6	18.5	6.3
N/C(=N\c1nc2c(c(=O)[nH]1)CCC2)Nc1ccccc1	0.9	-0.3	1.3	72.6*	5.0
CCOc1ccc2[nH]c(=O)c(CN(Cc3nnnn3Cc3ccco3)C3CCCCC3)cc2c1	-4.5	0.9	-0.1	39.0	5.3

Screening results from PubChem.
